Experimental data published in ChEMBL document CHEMBL4359929, “Piperidine and piperazine inhibitors of fatty acid amide hydrolase targeting excitotoxic pathology” (Bioorg Med Chem, 2019).
Calls of active or inactive are those of the source. The rule behind the calls is not given here.

Assays:
[1] = target: Cannabinoid receptor 2 (Homo sapiens) (UniProt P34972); experiment: Displacement of [3H]CP55940 from human CB2 receptor expressed in HEK293 cells by competition-equilibrium binding analysis; assay type: cell-based
Chain of Cannabinoid receptor 2 (Homo sapiens) (P34972 whole entry): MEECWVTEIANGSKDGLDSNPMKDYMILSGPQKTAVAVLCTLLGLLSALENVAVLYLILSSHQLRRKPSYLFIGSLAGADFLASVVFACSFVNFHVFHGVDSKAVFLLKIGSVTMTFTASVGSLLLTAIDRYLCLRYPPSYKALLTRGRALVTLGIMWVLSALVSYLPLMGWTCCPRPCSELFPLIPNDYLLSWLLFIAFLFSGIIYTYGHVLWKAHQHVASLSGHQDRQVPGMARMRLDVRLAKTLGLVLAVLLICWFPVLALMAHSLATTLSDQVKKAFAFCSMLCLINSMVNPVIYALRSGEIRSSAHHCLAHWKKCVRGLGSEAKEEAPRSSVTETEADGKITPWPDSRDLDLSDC
In short: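 HEK293 cell membranes expressing mouse or human CB2; competition-equilibrium binding against [3H]CP-55,940.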

[2] = Stability in rat gastric fluid assessed as half life; assay type: ADME, tissue-based, Gastric juice
In short: (§1)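 Stability assessed as half-life in human, rat and mouse plasma and gastric fluid, and in human, rat and mouse liver microsomal preparations.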

[3] = Selectivity ratio of IC50 for human recombinant His-tagged MGL expressed in Escherichia coli BL21 DE3 cells to IC50 for rat recombinant His/GST-tagged FAAH expressed in Escherichia coli cells by fluorescence based assay
Monoglyceride lipase = target: T1, Monoglyceride lipase (Homo sapiens, UniProt Q99685); experiment: Inhibition of human recombinant His-tagged MGL expressed in Escherichia coli BL21 DE3 cells using AHMMCE as substrate preincubated with enzyme for 15 mins followed by substrate addition and measured after every 15 mins for 3 hrs by fluorescence based assay
T1 sequence (Q99685 whole entry): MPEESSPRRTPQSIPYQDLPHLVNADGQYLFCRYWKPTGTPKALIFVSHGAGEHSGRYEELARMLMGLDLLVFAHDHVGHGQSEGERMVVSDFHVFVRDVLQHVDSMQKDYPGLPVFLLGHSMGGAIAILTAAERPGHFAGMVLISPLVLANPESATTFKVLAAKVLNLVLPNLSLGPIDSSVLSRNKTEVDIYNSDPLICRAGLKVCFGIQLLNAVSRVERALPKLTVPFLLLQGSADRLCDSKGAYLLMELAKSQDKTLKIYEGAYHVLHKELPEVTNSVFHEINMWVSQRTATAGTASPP
In short: (§2)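 Fluorescent enzyme assay in throughput format. Human recombinant FAAH or purified rat FAAH used arachidonoyl 7-amino-4-methylcoumarin amide as substrate; human recombinant MGL was run by a similar fluorometric procedure.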

[4] = target: T2, Fatty-acid amide hydrolase 1 (Rattus norvegicus) (UniProt P97612); experiment: Inhibition of FAAH in rat brain membrane at 1 to 10 uM incubated for 30 mins followed by incubation with FP-Rh probe for 45 mins by ABPP assay; assay type: cell membranes
T2 sequence (whole entry): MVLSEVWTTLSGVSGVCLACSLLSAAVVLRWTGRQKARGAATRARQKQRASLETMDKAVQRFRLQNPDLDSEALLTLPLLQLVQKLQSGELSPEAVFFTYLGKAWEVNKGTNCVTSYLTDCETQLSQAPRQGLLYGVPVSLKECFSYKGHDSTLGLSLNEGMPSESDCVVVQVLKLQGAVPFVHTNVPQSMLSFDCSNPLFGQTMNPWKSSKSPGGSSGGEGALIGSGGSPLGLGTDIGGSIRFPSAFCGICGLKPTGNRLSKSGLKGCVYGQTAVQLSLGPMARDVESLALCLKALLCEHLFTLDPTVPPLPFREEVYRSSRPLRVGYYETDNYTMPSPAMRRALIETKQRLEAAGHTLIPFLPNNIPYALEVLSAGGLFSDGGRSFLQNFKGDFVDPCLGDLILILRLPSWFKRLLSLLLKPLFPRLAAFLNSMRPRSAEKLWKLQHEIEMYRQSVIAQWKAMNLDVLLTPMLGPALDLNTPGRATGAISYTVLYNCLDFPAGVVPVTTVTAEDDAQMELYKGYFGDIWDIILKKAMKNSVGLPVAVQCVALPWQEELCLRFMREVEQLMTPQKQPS
In short: (§3)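 Gel-based competitive ABPP on rat brain membrane homogenates (10 mg/mL protein). Compound at 1 and 10 μM or DMSO for 30 min at room temperature, then 10 μM rhodamine-tagged fluorophosphonate probe for 45 min at room temperature. FAAH was run with a reference FAAH inhibitor at 10 μM as positive control. Serine hydrolase labelling read by in-gel fluorescence.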

[5] = target: T3, Fatty-acid amide hydrolase 1 (Rattus norvegicus, UniProt P97612); experiment: Inhibition of rat recombinant His/GST-tagged FAAH expressed in Escherichia coli cells using AAMCA as substrate incubated for 15 mins followed by substrate addition and measured after every 20 mins for 4 hrs by fluorescence based assay; in short: as §2
T3 sequence (P97612 whole entry): T2 sequence (whole entry)

[6] = Stability in rat plasma assessed as half life; assay type: ADME, cell-free; in short: as §1
[7] = target: Cannabinoid receptor 1 (Rattus norvegicus) (UniProt P20272); experiment: Displacement of [3H]CP55940 from CB1 receptor in rat brain by competition-equilibrium binding analysis
Target sequence in this assay (P20272 whole entry, looked up): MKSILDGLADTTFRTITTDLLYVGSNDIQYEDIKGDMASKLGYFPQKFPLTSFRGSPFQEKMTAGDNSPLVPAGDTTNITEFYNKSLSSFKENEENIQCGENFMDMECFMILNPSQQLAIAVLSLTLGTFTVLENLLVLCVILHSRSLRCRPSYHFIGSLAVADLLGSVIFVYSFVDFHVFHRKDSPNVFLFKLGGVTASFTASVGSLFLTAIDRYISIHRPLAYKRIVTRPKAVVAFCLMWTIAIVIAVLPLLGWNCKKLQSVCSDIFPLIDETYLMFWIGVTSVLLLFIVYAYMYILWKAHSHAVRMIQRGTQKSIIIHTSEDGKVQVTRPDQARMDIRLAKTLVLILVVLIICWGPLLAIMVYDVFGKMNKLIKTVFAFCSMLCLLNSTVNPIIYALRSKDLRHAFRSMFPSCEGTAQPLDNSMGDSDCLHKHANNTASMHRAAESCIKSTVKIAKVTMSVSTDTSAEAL

[8] = Stability in mouse liver microsomes assessed as half life; assay type: ADME, Microsome; in short: as §1
[9] = target: Cannabinoid receptor 1 (Rattus norvegicus) (UniProt P20272); experiment: Displacement of [3H]CP55940 from CB1 receptor in rat brain by competition-equilibrium binding analysis; assay type: tissue-based
In short: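 Rat brain membranes as CB1 source; competition-equilibrium binding against [3H]CP-55,940.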
Target sequence in this assay (P20272 whole entry): as the sequence (P20272 whole entry, looked up) above

[10] = Stability in human gastric fluid assessed as half life; assay type: ADME, tissue-based, Gastric juice; in short: as §1
[11] = target: T4, Monoglyceride lipase (Rattus norvegicus) (UniProt Q8R431); experiment: Inhibition of MGL in rat brain membrane at 1 to 10 uM incubated for 30 mins followed by incubation with FP-Rh probe for 45 mins by ABPP assay; assay type: cell membranes; in short: as §3
T4 sequence (whole entry): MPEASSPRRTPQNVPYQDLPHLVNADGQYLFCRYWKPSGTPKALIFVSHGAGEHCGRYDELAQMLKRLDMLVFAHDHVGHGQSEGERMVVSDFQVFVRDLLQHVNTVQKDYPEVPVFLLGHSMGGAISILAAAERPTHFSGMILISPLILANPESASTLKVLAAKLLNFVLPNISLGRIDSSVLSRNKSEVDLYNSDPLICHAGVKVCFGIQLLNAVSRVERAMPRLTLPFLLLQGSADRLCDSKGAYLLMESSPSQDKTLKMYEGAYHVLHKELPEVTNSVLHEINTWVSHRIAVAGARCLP

Hippocampus [12] = experiment: (§4) Neuroprotective activity against Sprague-Dawley rat hippocampus assessed as decrease in KA-induced excitotoxicity by measuring increase in GluR1 level at 3 to 30 uM preincubated for 1 hr followed by KA stimulation for 2 hrs in continued presence of compound followed by KA wash out and then further incubation with compound for 24 hrs by immunoblot analysis; assay type: functional, tissue-based
In short: (§5)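 Sprague-Dawley rat hippocampal slices (400 μm, postnatal day 12) cultured 18–20 days at 37 °C, 5% CO2. Pretreated 60 min with 3–30 μM compound or 0.1% DMSO, then 60 μM kainic acid for 2 h with compound. Three washouts, then 24 h recovery with 30 μM compound. Harvested in groups of 7–9; GluR1, synaptophysin and synapsin IIb by immunoblot with optical density. Unpaired t-tests.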

Hippocampus [13] = experiment: as §4, with “syn IIb” for “GluR1”; assay type: functional, tissue-based; in short: as §5
[14] = Stability in mouse plasma assessed as half life; assay type: ADME, cell-free; in short: as §1
[15] = Stability in mouse gastric fluid assessed as half life; assay type: ADME, tissue-based, Gastric juice; in short: as §1
[16] = Stability in human liver microsomes assessed as half life; assay type: ADME, Microsome; in short: as §1
[17] = Stability in rat liver microsomes assessed as half life; assay type: ADME, Microsome; in short: as §1

Structure (SMILES) | Activity [1] | half-life [2] | Ratio IC50 [3] | IC50 (Monoglyceride lipase) | inhibition [4] | IC50 [5] | half-life [6] | Activity [7] | half-life [8] | Activity [9] | half-life [10] | inhibition [11] | inhibition (Hippocampus [12]) | inhibition (Hippocampus [13]) | half-life [14] | half-life [15] | half-life [16] | half-life [17]
O=C(Oc1cccc(N2CCS(=O)(=O)CC2)c1)N1CCC(c2ccc(N3CCC3)cc2)CC1 | inactive | > 60 min | > 1000 | > 1000 nM | 100% | 5.8 nM | > 60 min | inactive | 15 to 25 min | inactive | > 60 min | inactive | Active | Active | > 60 min | > 60 min | 15 to 25 min | 15 to 25 min
C[C@@H]1CN(c2ccc(F)cc2)CCN1C(=O)Oc1cccc(N2CCS(=O)(=O)CC2)c1 | inactive | > 60 min | > 1000 | > 1000 nM | 100% | 6.3 nM | > 60 min | inactive | 15 to 25 min | inactive | > 60 min | inactive | Active | Active | > 60 min | > 60 min | 15 to 25 min | 15 to 25 min
